In ChEMBL document CHEMBL4028904, “Discovery of a Novel Series of Tankyrase Inhibitors by a Hybridization Approach” (J Med Chem, 2017):
Converted amounts (≈) assume the structure as drawn.

Legend:
[1] = target: Protein mono-ADP-ribosyltransferase PARP4 (Homo sapiens, UniProt Q9UKK3); experiment: Inhibition of human PARP4 using NAD+ as substrate by fluorescence assay
[2] = tested on: P388; experiment: Antitumor activity against mouse P388 cells allografted in immunocompetent BDF1 mouse assessed as tumor growth inhibition at 15 mg/kg, po administered qd for 10 days measured on day 12 post last dose; type: functional; conditions: read-out: TGI
Outline: (§1)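 Immunocompetent BDF1 (DBA2 × C57Bl6j) mice were implanted with p388 cells and randomized after 2 days into vehicle (1% starch, n = 6) and two treatment groups (n = 5 each). Dosing was oral, once daily, for 10 days. Tumor size was measured by caliper at the end. Values are tumor size reduction relative to vehicle control.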

[3] = Kinetic solubility of the compound in PBS buffer at pH 7.4 at 25 degC after 2 hrs; type: physicochemical; conditions: read-out: Kinetic_solubility
[4] = Inhibition of CYP1A in human liver microsomes using ethoxyresorufin as substrate after 30 mins by LC-MS/MS analysis; type: ADME
[5] = target: Maternal embryonic leucine zipper kinase (Homo sapiens) (UniProt Q14680); experiment: Inhibition of MELK (unknown origin) at 10 uM after 60 mins in presence of [gamma-33P]-ATP by microplate scintillation counting
Outline: (§2)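 A panel of 320 wild-type protein kinases was screened with the compound at 10 μM. Activity is reported as percent inhibition.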

[6] = AUC (0 to t) in Beagle dog at 7 mg/kg, po measured up to 24 hrs postdose; type: ADME, organism-based, Canis lupus familiaris; parameters: time < 24 hr, dose 7 mg/kg, route oral; conditions: in vivo
[7] = target: Poly [ADP-ribose] polymerase 1 (Homo sapiens, UniProt P09874); experiment: Inhibition of recombinant human PARP1 expressed in Escherichia coli using NAD+ as substrate after 10 mins by fluorescence assay
[8] = Oral bioavailability in Beagle dog at 7 mg/kg measured up to 24 hrs postdose; type: ADME, organism-based, Canis lupus familiaris; conditions: in vivo
[9] = Oral bioavailability in ICR mouse at 5 mg/kg measured up to 24 hrs postdose; type: ADME, organism-based; conditions: in vivo
[10] = AUC (0 to t) in ICR mouse at 5 mg/kg, po measured up to 24 hrs postdose; type: ADME, organism-based; parameters: time < 24 hr, dose 5 mg/kg, route oral; conditions: in vivo
[11] = AUC (0 to t) in Sprague-Dawley rat at 14 mg/kg, po measured up to 24 hrs postdose; type: ADME, organism-based; parameters: time < 24 hr, dose 14 mg/kg, route oral; conditions: in vivo
[12] = target: Cytochrome P450 2D6 (Homo sapiens, UniProt P10635); experiment: Inhibition of CYP2D6 in human liver microsomes using dextromethorphan as substrate after 30 mins by LC-MS/MS analysis; type: ADME
[13] = target: Protein mono-ADP-ribosyltransferase PARP12 (Homo sapiens, UniProt Q9H0J9); experiment: Inhibition of human PARP12 using NAD+ as substrate by fluorescence assay
[14] = target: Cytochrome P450 2C19 (Homo sapiens, UniProt P33261); experiment: Inhibition of CYP2C19 in human liver microsomes using mephenytoin as substrate after 30 mins by LC-MS/MS analysis; type: ADME
[15] = Terminal half life in ICR mouse at 5 mg/kg, po measured up to 24 hrs postdose; type: ADME, organism-based; conditions: in vivo, read-out: beta t1/2 (converted)
[16] = target: Serine/threonine-protein kinase 16 (Homo sapiens) (UniProt O75716); experiment: Inhibition of TSF1 (unknown origin) at 10 uM after 60 mins in presence of [gamma-33P]-ATP by microplate scintillation counting; outline: as §2
[17] = Cmax in ICR mouse at 5 mg/kg, po measured up to 24 hrs postdose; type: ADME, organism-based; parameters: dose 5 mg/kg, route oral; conditions: in vivo
[18] = target: Protein mono-ADP-ribosyltransferase PARP14 (Homo sapiens, UniProt Q460N5); experiment: Inhibition of human PARP14 using NAD+ as substrate by fluorescence assay
[19] = Apparent permeability across apical to basolateral side in MDCK cells expressing human MDR1 at 10 uM after 2 hrs by LC/MS/MS analysis; type: ADME, cell-based, Canis lupus familiaris; conditions: dog
[20] = target: Protein mono-ADP-ribosyltransferase PARP15 (Homo sapiens, UniProt Q460N3); experiment: Inhibition of human PARP15 using NAD+ as substrate by fluorescence assay
[21] = target: Protein mono-ADP-ribosyltransferase PARP10 (Homo sapiens, UniProt Q53GL7); experiment: Inhibition of human PARP10 using NAD+ as substrate by fluorescence assay
[22] = Terminal half life in Beagle dog at 7 mg/kg, po measured up to 24 hrs postdose; type: ADME, organism-based, Canis lupus familiaris; conditions: in vivo, read-out: beta t1/2 (converted)
[23] = target: cGMP-dependent protein kinase 1 (Homo sapiens) (UniProt Q13976); experiment: Inhibition of PRKG1 (unknown origin) at 10 uM after 60 mins in presence of [gamma-33P]-ATP by microplate scintillation counting; outline: as §2
[24] = Drug excretion in Sprague-Dawley rat urine at 7 mg/kg, iv or 14 mg/kg, po measured up to 24 hrs by LC-MS/MS; type: ADME, organism-based; conditions: in vivo
[25] = target: Protein mono-ADP-ribosyltransferase PARP3 (Homo sapiens, UniProt Q9Y6F1); experiment: Inhibition of human PARP3 using NAD+ as substrate by fluorescence assay
[26] = tested on: Mus musculus; experiment: Toxicity in immunocompetent BDF1 mouse allografted with mouse P388 cells assessed as body weight change at 15 to 30 mg/kg, po administered qd for 10 days measured on day 12 post last dose; type: organism-based; conditions: in vivo, 240 h
[27] = tested on: P388; experiment: Antitumor activity against mouse P388 cells allografted in immunocompetent BDF1 mouse assessed as tumor growth inhibition at 30 mg/kg, po administered qd for 10 days measured on day 12 post last dose; type: functional; conditions: read-out: TGI; outline: as §1
[28] = tested on: Canis familiaris; experiment: Clearance in Beagle dog at 7 mg/kg, po measured up to 24 hrs postdose; type: ADME, organism-based, Canis lupus familiaris; conditions: in vivo
[29] = tested on: Mus musculus; experiment: Toxicity in immunodeficient nude Balb/c mouse xenografted with human COLO320DM cells assessed as body weight change at 15 to 60 mg/kg, po administered qd for 10 days measured on days 12, 17 and 21 post last dose; conditions: in vivo, 240 h
[30] = tested on: Mus musculus; experiment: Toxicity in immunodeficient nude Balb/c mouse xenografted with human COLO320DM cells assessed as animal discomfort at 15 to 60 mg/kg, po administered qd for 10 days measured on days 12, 17 and 21 post last dose; conditions: in vivo, 240 h
[31] = target: Poly [ADP-ribose] polymerase 2 (Homo sapiens, UniProt Q9UGN5); experiment: Inhibition of human GST-tagged PARP2 (2 to 583 residues) expressed in baculovirus infected Sf9 cell expression system using NAD+ as substrate after 4 hrs by fluorescence assay
[32] = target: Dual specificity protein kinase CLK2 (Homo sapiens) (UniProt P49760); experiment: Inhibition of CLK2 (unknown origin) at 10 uM after 60 mins in presence of [gamma-33P]-ATP by microplate scintillation counting; outline: as §2
[33] = Intrinsic clearance in human hepatocytes assessed per million cells at 3 uM measured up to 120 mins by LC-MS/MS analysis; type: ADME, cell-based, Hepatocyte; conditions: read-out: CLH

Sequence of Protein mono-ADP-ribosyltransferase PARP14 (Q460N5 whole entry): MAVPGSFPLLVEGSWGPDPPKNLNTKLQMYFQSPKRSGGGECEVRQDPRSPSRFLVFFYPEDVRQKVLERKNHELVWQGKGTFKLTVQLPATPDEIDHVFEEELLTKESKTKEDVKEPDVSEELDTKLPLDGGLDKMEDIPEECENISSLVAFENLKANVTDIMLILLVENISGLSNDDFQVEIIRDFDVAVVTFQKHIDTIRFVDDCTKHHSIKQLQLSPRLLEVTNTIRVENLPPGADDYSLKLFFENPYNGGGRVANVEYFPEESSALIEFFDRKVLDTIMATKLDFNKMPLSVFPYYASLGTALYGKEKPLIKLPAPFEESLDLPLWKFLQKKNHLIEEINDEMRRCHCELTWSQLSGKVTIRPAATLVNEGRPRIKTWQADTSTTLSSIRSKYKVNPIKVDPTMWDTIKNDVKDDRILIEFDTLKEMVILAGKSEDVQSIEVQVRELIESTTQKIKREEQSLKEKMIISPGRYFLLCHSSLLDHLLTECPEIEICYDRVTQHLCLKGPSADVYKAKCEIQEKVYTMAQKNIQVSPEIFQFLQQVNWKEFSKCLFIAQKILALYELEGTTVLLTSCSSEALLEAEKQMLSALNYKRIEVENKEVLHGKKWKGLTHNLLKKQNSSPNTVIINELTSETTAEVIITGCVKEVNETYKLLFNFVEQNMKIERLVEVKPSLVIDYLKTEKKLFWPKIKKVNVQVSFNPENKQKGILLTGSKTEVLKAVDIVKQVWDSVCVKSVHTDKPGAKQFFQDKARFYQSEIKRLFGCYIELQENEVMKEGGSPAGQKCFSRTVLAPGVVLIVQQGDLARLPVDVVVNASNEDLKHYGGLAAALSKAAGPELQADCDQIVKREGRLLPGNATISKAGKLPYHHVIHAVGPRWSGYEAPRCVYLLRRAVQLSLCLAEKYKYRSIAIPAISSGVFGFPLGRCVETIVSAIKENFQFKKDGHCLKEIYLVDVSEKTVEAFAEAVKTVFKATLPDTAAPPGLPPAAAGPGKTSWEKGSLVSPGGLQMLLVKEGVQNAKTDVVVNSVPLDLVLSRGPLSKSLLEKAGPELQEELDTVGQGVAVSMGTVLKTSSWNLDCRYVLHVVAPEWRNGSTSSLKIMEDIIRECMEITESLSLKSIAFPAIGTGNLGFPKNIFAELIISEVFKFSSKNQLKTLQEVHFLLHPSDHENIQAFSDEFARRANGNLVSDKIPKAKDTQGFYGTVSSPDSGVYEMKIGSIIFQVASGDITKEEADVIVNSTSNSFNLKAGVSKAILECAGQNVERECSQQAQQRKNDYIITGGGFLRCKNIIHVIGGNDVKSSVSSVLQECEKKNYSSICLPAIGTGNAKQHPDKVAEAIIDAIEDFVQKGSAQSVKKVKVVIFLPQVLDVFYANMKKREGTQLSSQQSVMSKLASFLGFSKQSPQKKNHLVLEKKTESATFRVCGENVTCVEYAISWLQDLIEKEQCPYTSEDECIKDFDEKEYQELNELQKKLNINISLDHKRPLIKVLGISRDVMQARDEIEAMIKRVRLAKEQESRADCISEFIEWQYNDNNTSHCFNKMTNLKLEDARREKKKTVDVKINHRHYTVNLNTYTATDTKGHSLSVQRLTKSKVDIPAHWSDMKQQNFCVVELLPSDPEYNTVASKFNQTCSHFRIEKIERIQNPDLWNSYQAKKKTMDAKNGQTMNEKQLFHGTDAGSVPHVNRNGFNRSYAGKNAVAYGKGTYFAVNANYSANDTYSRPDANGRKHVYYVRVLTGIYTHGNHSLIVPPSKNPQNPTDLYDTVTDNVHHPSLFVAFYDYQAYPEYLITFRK
Sequence of Serine/threonine-protein kinase 16 (Homo sapiens) (O75716 whole entry): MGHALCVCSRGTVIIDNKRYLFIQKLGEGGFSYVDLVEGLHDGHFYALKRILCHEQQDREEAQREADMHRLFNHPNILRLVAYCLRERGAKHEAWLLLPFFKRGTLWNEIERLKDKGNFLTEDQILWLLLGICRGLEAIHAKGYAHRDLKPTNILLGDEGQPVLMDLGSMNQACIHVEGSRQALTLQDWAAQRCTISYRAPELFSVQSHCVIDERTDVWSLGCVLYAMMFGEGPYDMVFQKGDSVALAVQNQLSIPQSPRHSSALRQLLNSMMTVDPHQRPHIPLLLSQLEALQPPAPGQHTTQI
Sequence of cGMP-dependent protein kinase 1 (Homo sapiens) (Q13976 whole entry): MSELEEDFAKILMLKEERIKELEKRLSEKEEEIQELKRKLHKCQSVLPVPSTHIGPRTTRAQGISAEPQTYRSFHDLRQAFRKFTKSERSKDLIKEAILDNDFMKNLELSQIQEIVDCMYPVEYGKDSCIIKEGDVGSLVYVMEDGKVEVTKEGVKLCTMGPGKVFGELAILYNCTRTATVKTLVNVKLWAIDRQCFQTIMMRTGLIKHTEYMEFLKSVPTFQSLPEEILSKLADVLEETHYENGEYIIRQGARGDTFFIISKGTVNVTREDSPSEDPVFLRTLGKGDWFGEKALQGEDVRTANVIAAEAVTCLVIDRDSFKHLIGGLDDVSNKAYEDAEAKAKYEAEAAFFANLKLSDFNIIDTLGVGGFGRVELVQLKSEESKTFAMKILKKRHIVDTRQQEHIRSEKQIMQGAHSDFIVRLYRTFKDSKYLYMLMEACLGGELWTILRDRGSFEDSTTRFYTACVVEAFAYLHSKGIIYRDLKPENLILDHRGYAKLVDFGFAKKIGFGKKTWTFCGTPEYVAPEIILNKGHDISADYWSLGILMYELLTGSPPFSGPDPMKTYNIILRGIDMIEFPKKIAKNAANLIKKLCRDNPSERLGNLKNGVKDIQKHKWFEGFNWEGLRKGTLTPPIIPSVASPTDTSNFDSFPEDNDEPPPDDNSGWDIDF
Sequence of Protein mono-ADP-ribosyltransferase PARP12 (Q9H0J9 whole entry): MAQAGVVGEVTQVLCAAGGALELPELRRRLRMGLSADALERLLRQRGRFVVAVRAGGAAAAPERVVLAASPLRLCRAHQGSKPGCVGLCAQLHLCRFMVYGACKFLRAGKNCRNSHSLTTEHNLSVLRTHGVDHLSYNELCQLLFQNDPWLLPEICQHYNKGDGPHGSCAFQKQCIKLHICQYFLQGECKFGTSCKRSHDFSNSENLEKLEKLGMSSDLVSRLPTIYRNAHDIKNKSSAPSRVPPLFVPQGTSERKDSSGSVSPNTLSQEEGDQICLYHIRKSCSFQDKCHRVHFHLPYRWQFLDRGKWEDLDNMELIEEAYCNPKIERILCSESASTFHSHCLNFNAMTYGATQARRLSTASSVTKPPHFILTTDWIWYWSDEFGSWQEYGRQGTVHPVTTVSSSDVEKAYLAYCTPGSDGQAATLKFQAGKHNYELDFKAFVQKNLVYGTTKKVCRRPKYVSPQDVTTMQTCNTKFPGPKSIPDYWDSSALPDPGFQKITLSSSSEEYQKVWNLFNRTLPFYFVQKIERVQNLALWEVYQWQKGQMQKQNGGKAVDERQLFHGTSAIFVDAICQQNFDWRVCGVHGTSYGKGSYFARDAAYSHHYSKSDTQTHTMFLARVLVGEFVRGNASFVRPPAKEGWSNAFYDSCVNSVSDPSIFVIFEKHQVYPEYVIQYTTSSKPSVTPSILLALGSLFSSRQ
Sequence of Dual specificity protein kinase CLK2 (Homo sapiens) (P49760 whole entry, looked up): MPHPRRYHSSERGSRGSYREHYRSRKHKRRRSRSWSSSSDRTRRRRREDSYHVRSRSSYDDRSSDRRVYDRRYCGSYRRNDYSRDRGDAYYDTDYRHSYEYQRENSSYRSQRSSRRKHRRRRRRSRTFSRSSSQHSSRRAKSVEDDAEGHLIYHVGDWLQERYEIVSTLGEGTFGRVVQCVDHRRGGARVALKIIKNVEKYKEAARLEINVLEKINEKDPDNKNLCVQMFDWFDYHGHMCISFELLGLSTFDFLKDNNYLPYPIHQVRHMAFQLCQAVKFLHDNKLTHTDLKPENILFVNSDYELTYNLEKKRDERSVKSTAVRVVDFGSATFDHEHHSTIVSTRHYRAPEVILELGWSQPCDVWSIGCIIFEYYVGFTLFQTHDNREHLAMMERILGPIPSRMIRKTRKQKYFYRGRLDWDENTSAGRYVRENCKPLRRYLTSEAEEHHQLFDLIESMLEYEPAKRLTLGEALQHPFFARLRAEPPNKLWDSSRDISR
Sequence of Poly [ADP-ribose] polymerase 2 (Q9UGN5 whole entry, the tested form may be a part): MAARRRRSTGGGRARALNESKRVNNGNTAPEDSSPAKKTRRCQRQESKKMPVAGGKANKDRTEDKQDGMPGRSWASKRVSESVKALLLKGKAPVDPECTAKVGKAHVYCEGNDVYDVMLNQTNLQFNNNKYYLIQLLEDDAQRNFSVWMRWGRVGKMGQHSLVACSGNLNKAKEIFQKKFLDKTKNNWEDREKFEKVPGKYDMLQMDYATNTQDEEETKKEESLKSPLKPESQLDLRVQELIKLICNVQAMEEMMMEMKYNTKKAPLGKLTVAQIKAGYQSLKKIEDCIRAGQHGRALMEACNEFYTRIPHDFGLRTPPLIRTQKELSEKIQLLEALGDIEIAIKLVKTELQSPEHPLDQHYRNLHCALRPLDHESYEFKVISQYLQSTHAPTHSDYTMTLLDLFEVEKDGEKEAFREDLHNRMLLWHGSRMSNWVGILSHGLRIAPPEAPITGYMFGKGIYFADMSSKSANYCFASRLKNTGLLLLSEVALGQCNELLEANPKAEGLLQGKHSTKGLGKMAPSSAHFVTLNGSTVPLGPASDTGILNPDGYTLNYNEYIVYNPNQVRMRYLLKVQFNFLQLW
Sequence of Cytochrome P450 2C19 (P33261 whole entry): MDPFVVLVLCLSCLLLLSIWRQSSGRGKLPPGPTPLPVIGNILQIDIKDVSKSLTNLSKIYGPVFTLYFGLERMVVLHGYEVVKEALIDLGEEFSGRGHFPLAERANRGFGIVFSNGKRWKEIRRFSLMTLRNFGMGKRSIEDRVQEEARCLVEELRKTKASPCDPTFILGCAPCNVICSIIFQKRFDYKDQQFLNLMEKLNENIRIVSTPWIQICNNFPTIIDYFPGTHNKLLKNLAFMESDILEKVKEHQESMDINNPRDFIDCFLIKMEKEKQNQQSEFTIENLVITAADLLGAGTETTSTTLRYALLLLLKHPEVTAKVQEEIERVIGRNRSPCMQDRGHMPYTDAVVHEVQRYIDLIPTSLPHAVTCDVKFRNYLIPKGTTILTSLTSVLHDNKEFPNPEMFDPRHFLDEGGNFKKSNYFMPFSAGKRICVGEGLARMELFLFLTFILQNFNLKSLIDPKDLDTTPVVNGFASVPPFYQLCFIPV

## N#Cc1ccc2c(c1)[nH]c(=O)n2[C@H]1C[C@H](c2nnc(-c3ccncn3)n2-c2ccccc2Cl)C1
[1]
  IC50: > 100 µM
[2]
  inhibition in vivo at 15 mg/kg: 32%
[3]
  solubility kinetic at 2 h: 31.2 µM (≈ 14.6 µg/mL)
[4]
  IC50: > 25 µM
[5]
  inhibition: 70%
[6]
  AUC(0-t) at 24 h: 27100 ng·h/mL
[7]
  IC50: > 100 µM
[8]
  bioavailability: 91%
[9]
  bioavailability: 47%
[10]
  AUC(0-t) at 24 h: 145 ng·h/mL
[11]
  AUC(0-t) at 24 h: 2760 ng·h/mL
[12]
  IC50: > 25 µM
[13]
  IC50: > 10 µM
[14]
  IC50: > 25 µM
[15]
  half-life: 1.5 h
[16]
  inhibition: 52%
[17]
  Cmax: 124 ng/mL
[18]
  IC50: > 10 µM
[19]
  Papp: 5.3 ×10⁻⁷ cm/s
[20]
  IC50: > 10 µM
[21]
  IC50: > 10 µM
[22]
  half-life: 4.7 h
[23]
  inhibition: 66%
[24]
  Drug excretion: Metabolite_Notdetected
[25]
  IC50: > 100 µM
[26]
  Activity: Non-Toxic
[27]
  inhibition in vivo at 30 mg/kg: 57%
[28]
  clearance: 2.33 mL/min/kg
[29]
  Activity: Non-Toxic
[30]
  Activity: Non-Toxic
[31]
  IC50: > 100 µM
[32]
  inhibition: 73%
[33]
  hepatocyte CLint at 3 µM: 6.44 µL/min/1e6 cells
